Assay results: ChEMBL document CHEMBL1137859, “Synthesis of C8-linked pyrrolo[2,1-c][1,4]benzodiazepine-benzimidazole conjugates with remarkable DNA-binding affinity” (2004)
Values belong to the compound of their own block, whether it stands above or below them.

Experiments:
Calf thymus DNA [1] = assay: Thermal denaturation of calf thymus DNA at 18 h, incubation at 37 degree C; format: nucleic-acid assay; conditions: Bos taurus
Outline: (§1)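 CT-DNA (100 μM) with ligand 20 μM (PBD/DNA molar ratio 1:5) in aqueous sodium phosphate buffer (10 mM sodium phosphate + 1 mM EDTA, pH 7.00±0.01). Incubated at 37 °C for 0 h or 18 h, then thermal helix→coil melting followed. ΔTm taken relative to DNA alone (Tm mean of 20 separate determinations). ΔTm values ±0.05–0.1 °C.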

Calf thymus DNA [2] = assay: Thermal denaturation of calf thymus DNA at 0 h, incubation at 37 degree C; format: nucleic-acid assay; conditions: Bos taurus; outline: as §1
RXF 393 = assay: In vitro concentration required to produce 50% lethality against human renal RXF 393 cell line; format: functional; conditions: read-out: LC50 (the source's name)
[3] = In vitro concentration required to produce 50% lethality against human CNS […] cell line; format: functional; conditions: read-out: LC50 (the source's name)
Malme-3M = assay: In vitro concentration required to produce 50% lethality against human melanoma MALME-3M cell line; format: functional; conditions: read-out: LC50 (the source's name)
BT-549 = assay: In vitro concentration required to produce 50% lethality against human breast BT-549 cell line; format: functional; conditions: read-out: LC50 (the source's name)
A498 = assay: In vitro concentration required to produce 50% lethality against human renal A-498 cell line; format: functional; conditions: read-out: LC50 (the source's name)
SNB-19 = assay: In vitro concentration required to produce 50% lethality against human CNS SNB-19 cell line; format: functional; conditions: read-out: LC50 (the source's name)
SK-MEL-5 = assay: In vitro concentration required to produce 50% lethality against human melanoma SK-MEL-5 cell line; format: functional; conditions: read-out: LC50 (the source's name)
MDA-MB-435 = assay: In vitro concentration required to produce 50% lethality against human breast MDA-MB-435 cell line; format: functional; conditions: read-out: LC50 (the source's name)
HOP-62 = assay: In vitro concentration required to produce 50% lethality against human non small cell lung HOP-62 cell line; format: functional; conditions: read-out: LC50 (the source's name)
KM12 = assay: In vitro concentration required to produce 50% lethality against human colon KM12 cell line; format: functional; conditions: read-out: LC50 (the source's name)
OVCAR-3 = assay: In vitro concentration required to produce 50% lethality against human ovarian OVCAR-3 cell line; format: functional; conditions: read-out: LC50 (the source's name)
SK-MEL-2 = assay: In vitro concentration required to produce 50% lethality against human melanoma SK-MEL-2 cell line; format: functional; conditions: read-out: LC50 (the source's name)
TK-10 = assay: In vitro concentration required to produce 50% lethality against human renal TK-10 cell line; format: functional; conditions: read-out: LC50 (the source's name)
[4] = In vitro concentration required to produce 50% lethality against human prostate DU-145 cell line; format: functional; conditions: read-out: LC50 (the source's name)
786-0 = assay: In vitro concentration required to produce 50% lethality against human renal 786-0 cell line; format: functional; conditions: read-out: LC50 (the source's name)
M14 = assay: In vitro concentration required to produce 50% lethality against human melanoma M14 cell line; format: functional; conditions: read-out: LC50 (the source's name)
UACC-62 = assay: In vitro concentration required to produce 50% lethality against human melanoma UACC-62 cell line; format: functional; conditions: read-out: LC50 (the source's name)
SN12C = assay: In vitro concentration required to produce 50% lethality against human renal SN12C cell line; format: functional; conditions: read-out: LC50 (the source's name)
NCI-H522 = assay: In vitro concentration required to produce 50% lethality against human non small cell lung NCI-H522 cell line; format: functional; conditions: read-out: LC50 (the source's name)
OVCAR-5 = assay: In vitro concentration required to produce 50% lethality against human ovarian OVCAR-5 cell line; format: functional; conditions: read-out: LC50 (the source's name)
MDA-MB-231 = assay: In vitro concentration required to produce 50% lethality against human breast MDA-MB-231/ATCC cell line; format: functional; conditions: read-out: LC50 (the source's name)
T47D = assay: In vitro concentration required to produce 50% lethality against human breast T47D cell line; format: functional; conditions: read-out: LC50 (the source's name)
EKVX = assay: In vitro concentration required to produce 50% lethality against human non small cell lung EKVX cell line; format: functional; conditions: read-out: LC50 (the source's name)
SF-539 = assay: In vitro concentration required to produce 50% lethality against human CNS SF-539 cell line; format: functional; conditions: read-out: LC50 (the source's name)
NCI-H226 = assay: In vitro concentration required to produce 50% lethality against human non small cell lung NCI-H226 cell line; format: functional; conditions: read-out: LC50 (the source's name)
PC-3 = assay: In vitro concentration required to produce 50% lethality against human prostate PC-3 cell line; format: functional; conditions: read-out: LC50 (the source's name)
IGROV-1 = assay: In vitro concentration required to produce 50% lethality against human ovarian IGROVI cell line; format: functional; conditions: read-out: LC50 (the source's name)
OVCAR-8 = assay: In vitro concentration required to produce 50% lethality against human ovarian OVCAR-8 cell line; format: functional; conditions: read-out: LC50 (the source's name)

ΔTm (Calf thymus DNA [1]): 11 °C
ΔTm (Calf thymus DNA [2]): 10.3 °C
SMILES: COc1cc2c(cc1OCCCCCOc1ccc(-c3nc4ccccc4[nH]3)cc1)N=C[C@@H]1CCCN1C2=O

ΔTm (Calf thymus DNA [1]): 11.4 °C
ΔTm (Calf thymus DNA [2]): 11 °C
SMILES: COc1cc2c(cc1OCCCOc1ccc(-c3nc4ccccc4[nH]3)cc1)N=C[C@@H]1CCCN1C2=O

ΔTm (Calf thymus DNA [1]): 15.5 °C
ΔTm (Calf thymus DNA [2]): 15.5 °C
SMILES: COc1cc2c(cc1OCCCCOc1ccc(-c3nc4cc(N5CCN(C)CC5)ccc4[nH]3)cc1)N=C[C@@H]1CCCN1C2=O

ΔTm (Calf thymus DNA [1]): 22.6 °C
ΔTm (Calf thymus DNA [2]): 22.4 °C
SMILES: COc1cc2c(cc1OCCCCCOc1ccc(-c3nc4cc(N5CCN(C)CC5)ccc4[nH]3)cc1)N=C[C@@H]1CCCN1C2=O

ΔTm (Calf thymus DNA [1]): 4 °C
ΔTm (Calf thymus DNA [2]): 3.8 °C
SMILES: COc1cc2c(cc1OCCCCOc1ccc(-c3nc4ccccc4[nH]3)cc1)N=C[C@@H]1CCCN1C2=O

Further lines, the compound ahead of its results:

SMILES: COc1cc2c(cc1OCCCOc1ccc(-c3nc4ccc(N5CCN(C)CC5)cc4[nH]3)cc1)N=C[C@@H]1CCCN1C2=O
CC50 (RXF 393): 0.01 µM
CC50 [3]: 27.8 µM
CC50 (Malme-3M): 34.4 µM
ΔTm (Calf thymus DNA [1]): 22.5 °C
CC50 (BT-549): 12.6 µM
ΔTm (Calf thymus DNA [2]): 16.6 °C
CC50 (A498): 0.01 µM
CC50 (SNB-19): 47.5 µM
CC50 (SK-MEL-5): 0.01 µM
CC50 (MDA-MB-435): 0.01 µM
CC50 (HOP-62): 17.4 µM
CC50 (KM12): 45.2 µM
CC50 (OVCAR-3): 34.6 µM
CC50 (SK-MEL-2): 0.01 µM
CC50 (TK-10): 39.7 µM
CC50 [4]: 33.7 µM
CC50 (786-0): 31.2 µM
CC50 (M14): 0.01 µM
CC50 (UACC-62): 0.01 µM
CC50 (SN12C): 18.7 µM
CC50 (NCI-H522): 0.01 µM
CC50 (OVCAR-5): 33.9 µM
CC50 (MDA-MB-231): 13.5 µM
CC50 (T47D): 42.1 µM
CC50 (EKVX): 25.2 µM
CC50 (SF-539): 0.01 µM
CC50 (NCI-H226): 23.5 µM
CC50 (PC-3): 16.4 µM
CC50 (IGROV-1): 45.3 µM
CC50 (OVCAR-8): 21 µM

SMILES: CN1CCN(c2ccc3[nH]c(-c4ccc(O)cc4)nc3c2)CC1
ΔTm (Calf thymus DNA [1]): 2.9 °C
ΔTm (Calf thymus DNA [2]): 2.9 °C

SMILES: COc1cc2c(cc1O)N=C[C@H]1CCCN1C2=O
ΔTm (Calf thymus DNA [2]): 0.3 °C
